Assay outcomes deposited in PubChem by several laboratories.
NPY Y2 blocker – blocks the human neuropeptide Y Y2 receptor | NPY-Y2 expressing cells, antagonist mode | 140,000 tested, 0.99% active | P49146 | inhibition, % at 2.7 µM; in the data active means inhibition above about 17%;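 further: 0% = vehicle with agonist challenge and 100% = reference antagonist with challenge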
NPY-Y1 antag – NPY-Y1 (human) receptor antagonism; P25929; HEK293-CNG Y1 cells, membrane potential fluorescence; NPY at EC95, then isoproterenol; inhibition, % at 3.6 µM; 200,000 tested, 1% active; AID 1040;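 active means inhibition above the campaign mean inhibition of all tested compounds plus 3 SD, cut at about 20% in these data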;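 further: 0% = DMSO wells given NPY plus isoproterenol and 100% = isoproterenol alone without NPY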
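Material: HEK293 cells with Y1 receptor plus CNG channel; times: compound incubation 1 h at room temperature, readout 45 min post-stimulation; signal: fluorescence, membrane potential probe; read-out basis: fluorescence ratio normalized to % inhibition between controls; benchmarks: full-block control isoproterenol-only wells, zero-block control NPY plus isoproterenol wells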
KCC2 mod – KCC2 (human) Cl- transport modulation. Q9H2X9. KCC2 cells, thallium flux FluoZin-2 fluorescence. B-score of Tl+ flux slope (higher = more flux/activation; lower = inhibition) at 10 µM. 190,000 tested, 2.2% active. AID 1456;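 active means thallium flux slope and its plate-corrected score both differing from the plate sample mean at a set confidence after two filtering rounds, in either direction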;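 further: slope of fluorescence scaled to starting intensity during 10 to 20 s after thallium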
Target sequence (Q9H2X9 whole entry, looked up): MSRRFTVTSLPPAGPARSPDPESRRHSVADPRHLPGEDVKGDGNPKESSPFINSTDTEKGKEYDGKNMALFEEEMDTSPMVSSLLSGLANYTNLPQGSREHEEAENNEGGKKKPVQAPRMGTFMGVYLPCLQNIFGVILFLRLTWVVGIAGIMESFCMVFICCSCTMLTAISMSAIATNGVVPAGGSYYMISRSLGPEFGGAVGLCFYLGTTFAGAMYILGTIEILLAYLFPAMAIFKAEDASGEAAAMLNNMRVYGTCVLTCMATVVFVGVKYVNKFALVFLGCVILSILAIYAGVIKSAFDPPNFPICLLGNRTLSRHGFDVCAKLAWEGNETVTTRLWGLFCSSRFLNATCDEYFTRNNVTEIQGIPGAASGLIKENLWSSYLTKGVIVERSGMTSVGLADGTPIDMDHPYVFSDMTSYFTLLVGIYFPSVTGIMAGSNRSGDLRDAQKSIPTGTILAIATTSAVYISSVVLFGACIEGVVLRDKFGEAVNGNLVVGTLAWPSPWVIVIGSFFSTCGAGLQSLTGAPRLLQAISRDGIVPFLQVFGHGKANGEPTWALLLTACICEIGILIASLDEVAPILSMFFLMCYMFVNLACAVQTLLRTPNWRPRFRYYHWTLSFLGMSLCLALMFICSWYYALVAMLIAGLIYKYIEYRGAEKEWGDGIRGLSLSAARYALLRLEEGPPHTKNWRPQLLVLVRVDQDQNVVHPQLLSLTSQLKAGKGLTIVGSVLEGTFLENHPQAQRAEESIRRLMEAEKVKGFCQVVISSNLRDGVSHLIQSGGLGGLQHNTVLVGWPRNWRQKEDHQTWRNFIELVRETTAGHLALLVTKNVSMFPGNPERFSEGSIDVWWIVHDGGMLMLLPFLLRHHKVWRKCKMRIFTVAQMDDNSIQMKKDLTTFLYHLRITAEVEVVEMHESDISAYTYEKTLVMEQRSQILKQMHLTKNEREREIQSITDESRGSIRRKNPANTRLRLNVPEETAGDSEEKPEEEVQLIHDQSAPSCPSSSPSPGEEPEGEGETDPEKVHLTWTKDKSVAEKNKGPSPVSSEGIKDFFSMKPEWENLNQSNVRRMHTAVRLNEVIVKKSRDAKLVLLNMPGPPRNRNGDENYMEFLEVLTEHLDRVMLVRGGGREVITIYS
NPY1 pot ag – potentiators or agonists of human neuropeptide Y receptor Y1. P25929. NPY-Y1 expressing cells, potentiator/agonist activation. activation, % at 3.6 µM. 220,000 tested, 0.37% active. AID 1304; in the data active means activation above about 33%, passing the limit was not always enough;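 further: cells stimulated with NPY at EC10 then isoproterenol at EC100; 0% = low agonist plus stimulus and 100% = saturating agonist plus stimulus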
Furin inhibitor – human furin inhibition | P09958 | purified furin, fluorogenic substrate cleavage | inhibition, % at 20 µM or 30 µM | 220,000 tested, 0.061% active | AID 463115; in the data active means inhibition above about 25%
NPY2 pot ag – human NPY-Y2 potentiation or agonism, primary screen | P49146 | 220,000 tested, 0.45% active | cells expressing NPY-Y2, potentiator/agonist read-out | AID 1359 | activation, % at 3.6 µM; in the data active means activation above about 27%;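 further: cells stimulated with NPY near EC25 plus isoproterenol at EC100; 0% = vehicle plus submaximal agonist and 100% = vehicle plus saturating agonist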
KCC2 sec1 – confirmation of human KCC2 transport modulators; shares compounds with KCC2 mod; HEK293-KCC2, thallium flux, FluoZin2 fluorescence; stronger effect = higher value; normalised thallium flux (F/F0 slope) at 10 µM; 3,700 tested, 15% active; AID 1713;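 active means thallium flux slope above the same plate's solvent-only control mean plus 3 SD; inconclusive means the two replicate wells disagree; inactive means no significant difference from solvent-only control wells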
KCC2 bumet counter – thallium flux despite bumetanide block in KCC2 cells, secondary assay 3; HEK293-KCC2 + bumetanide/ouabain, thallium flux FluoZin2; stronger effect = higher value; shares compounds with KCC2 mod; 3,700 tested, 49% active; normalized thallium flux at 10 µM;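 active means thallium entry rate above the same plate's blocked-transporter control wells by more than 3 SD; inconclusive means the two repeat wells disagree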;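 further: raw slope of fluorescence over initial fluorescence between 10 and 20 s after thallium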
KCC2 secondary2 – KCC2 (human) modulation, second secondary assay; shares compounds with KCC2 mod; HEK293-KCC2, thallium flux FluoZin2 fluorescence; actives lie on both sides; F/F0 rise rate, 10–20 s post-thallium; normalized thallium flux at 10 µM; 3,700 tested, 23% active; AID 1715;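 active means thallium flux slope more than 3 SD above or below the plate's solvent-only control mean, mostly below; inconclusive means the two repeat wells disagreed; inactive means no significant shift from solvent-only controls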;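 further: raw slope with 0.1% DMSO as baseline and bumetanide as block control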
HEK counter1 – acts in parental HEK cells, KCC2 counter-screen; HEK293 parental cells, thallium flux FluoZin2, ouabain; baseline-ratio fluorescence slope, 10–20 s after thallium; shares compounds with KCC2 mod; thallium flux rate (normalised fluorescence) at 10 µM; AID 1716; 3,700 tested, 46% active;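 active means thallium flux rate significantly above the same plate's solvent-only control wells, beyond their mean plus 3 SD; inconclusive means the two replicate wells gave conflicting results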
KCC2 retest ouab – KCC2 (human) modulation, ouabain retest; raw Tl+ flux slope (below DMSO = inhibition, above = activation) at 10 µM; HEK293-KCC2, thallium flux FluoZin2 fluorescence; bidirectional: low = inhibitor, high = activator; shares compounds with KCC2 mod; AID 1717; 3,700 tested, 48% active;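 active means thallium flux slope beyond 3 SD from same-plate DMSO control mean in most replicates, usually higher, sometimes lower; inconclusive means repeat tests gave conflicting results; inactive means no significant difference from controls in most replicates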;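 further: slope of initial-normalized fluorescence between seconds 10 and 20 after thallium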
HEK counter2 – counter-screen for KCC2 modulators: effect in parental HEK293 cells; thallium flux slope at 10 µM; AID 1718; shares compounds with KCC2 mod; thallium flux FluoZin-2 fluorescence slope; 3,700 tested, 33% active;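 active means thallium flux slope above the same plate's solvent-control mean plus 3 SD in both duplicate wells; inconclusive means duplicate wells that disagreed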;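 further: run without ouabain in cells lacking the KCC2 cotransporter; slope of fluorescence scaled to its starting value between 10 and 20 s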
The depositor's hits bear a star; u = inconclusive; x = not tested or not shown. A selection: hits, their analogues and other compounds. The true share with any hit is near 3.7%.

SMILES | NPY Y2 blocker | NPY-Y1 antag | KCC2 mod | NPY1 pot ag | Furin inhibitor | NPY2 pot ag | KCC2 sec1 | KCC2 bumet counter | KCC2 secondary2 | HEK counter1 | KCC2 retest ouab | HEK counter2
CN(C)CCNC(=O)c1ccc(Cl)s1 | 1 | -3 | 7.3* | 9 | 3 | 12 | 0.0099 | 0.0067 | 0.032 | 0.0074 | 0.05 | u
CC1=CC(=O)N(c2ccn(C)n2)C1=O | x | x | -0.05 | -8 | -16 | -14 | x | x | x | x | x | x
COc1ccc(/C=C/C(=O)NC(=S)N2CCSCC2)cc1 | x | 8 | 8.7* | -17 | 9 | -9 | 0.018 | 0.034* | 0.035 | 0.016* | 0.025* | 0.017*
Cc1ccc(NC(=O)C2CC(=O)n3ncnc3N2)cc1C (stereo unspecified) | x | -1 | 1.5 | 20 | -7 | 2 | x | x | x | x | x | x
O=C(NC(=S)NNC(=O)c1ccccc1O)c1ccco1 | 1 | 7 | 3.5* | -22 | -9 | -11 | 0.011 | 0.013* | 0.035 | u | u | 0.011
Cc1ccc(C)c(NC(=S)NCC(c2ccccc2)N(C)C)c1 (stereo unspecified) | x | -2 | -0.1 | 1 | 3 | -5 | x | x | x | x | x | x
Cc1ccc(C2=CSC3=NNC4(CCCCC4)NN23)cc1 | x | -1 | -4.4* | 7 | -24 | 4 | 0.0071 | 0.0058* | 0.024* | 0.0084 | u | 0.011
Cc1cccc(NC(=S)N=Nc2c(O)[nH]c3ccccc23)c1 | -2 | 0 | 17* | 13 | -22 | 15 | u | 0.032* | 0.028 | 0.015* | 0.046* | u
O=C1CCCC(=O)C1CS(=O)(=O)c1ccccc1 | x | 3 | 0.062 | -2 | -25 | 0 | x | x | x | x | x | x
NC(=S)N=Nc1c(O)n(Cc2ccc(F)cc2)c2ccccc12 | 7 | 8 | 4.7* | 8 | -10 | -4 | u | 0.01* | 0.033 | 0.014* | 0.029* | 0.012*
CN(C(=S)NC(=O)/C=C/c1ccc(F)cc1)C1CCCCC1 | 1 | -2 | 12* | -9 | -7 | -9 | 0.012 | 0.072* | 0.033 | 0.019* | u | 0.014*
Cc1cc(F)ccc1NCC(=O)Nc1ccccc1Br | 2 | -1 | -0.97 | -20 | -14 | 2 | x | x | x | x | x | x
Cc1ccc(C(=O)N/C(=C/c2ccc(F)cc2)C(=O)NCc2ccncc2)cc1 | 3 | -5 | -0.053 | 3 | -17 | -2 | x | x | x | x | x | x
CCOC(=O)C(=CNc1ccc2c(c1)c1ccccc1n2CC)C(=O)OCC | x | x | -0.36 | -30 | -11 | -10 | x | x | x | x | x | x
COc1ccc(S(=O)(=O)N2CCN(CCO)CC2)cc1-c1nnc2c3ccccc3c(C)nn12 | 10 | 0 | 0.6 | -3 | -25 | -2 | x | x | x | x | x | x
O=c1c(-c2ccc(F)cc2)coc2cc(O)ccc12 | 0 | -6 | -5.8* | 11 | -25 | 6 | 0.0084 | 0.0065 | 0.028 | 0.0078 | 0.021* | u
O=C(OCCCc1ccncc1)c1ccc(S(=O)(=O)N2CCOCC2)cc1 | 2 | -1 | x | 16 | -11 | 3 | 0.0095 | 0.018* | 0.034 | 0.011* | 0.022 | 0.011*
Cc1nnc(SCCOc2ccccc2)s1 | x | 3 | 0.57 | -5 | -24 | -11 | x | x | x | x | x | x
Cc1ccc2[nH]c3c(N4CCN(Cc5ccccc5)CC4)ncnc3c2c1 | 4 | -8 | x | -12 | 3 | -2 | 0.0064 | 0.005 | 0.022* | 0.0076 | u | 0.011
O=C(NNC(=O)c1cc2cc(OC(F)(F)F)ccc2[nH]1)c1cccc(C(F)(F)F)c1 | x | x | -0.13 | 15 | -11 | -13 | x | x | x | x | x | x
Cc1ccc(Cn2nnc3c(=O)n(CC(=O)N4CCN(c5ccccc5)CC4)cnc32)cc1 | 3 | 3 | -3.2* | -35 | -28 | -9 | 0.0075 | 0.0059 | 0.031 | 0.0064 | u | 0.0095
CC1(C)CC(=O)C2=C(C1)N(c1ccccc1)C(=O)C2(O)C(F)(F)F (stereo unspecified) | -1 | 5 | -1.1 | -9 | 2 | 7 | x | x | x | x | x | x
COc1ccc(N(CCCN2C(=O)c3cccc4cccc(c34)C2=O)C(=O)c2cccnc2)cc1 | x | -2 | -1.5 | 19 | 6 | -6 | x | x | x | x | x | x
O=C(c1ccc(C(=O)N2CCCCCC2)cc1)N1CCCCCC1 | 1 | -3 | 1.2 | -15 | -17 | -1 | x | x | x | x | x | x
Cn1ncc([N+](=O)[O-])c1C(=O)Nc1ccc(-c2nc3ccccc3o2)cc1 | x | -2 | 0.6 | 17 | -3 | 18 | x | x | x | x | x | x
SMILES | NPY Y2 blocker | NPY-Y1 antag | KCC2 mod | NPY1 pot ag | Furin inhibitor | NPY2 pot ag | KCC2 sec1 | KCC2 bumet counter | KCC2 secondary2 | HEK counter1 | KCC2 retest ouab | HEK counter2
CC(=O)NC(C)C(=O)OCC(=O)c1ccc(Cl)s1 (stereo unspecified) | 4 | -3 | 0.025 | 10 | -16 | -7 | x | x | x | x | x | x
Oc1ccc(-c2nc(-c3ccc(O)c(O)c3)cs2)cc1 | 0 | -8 | -3.5* | 18 | -13 | 7 | 0.0095 | 0.0075 | u | 0.0062 | 0.014* | 0.01
COc1ccccc1C(=O)NNC(=O)C(=O)NCc1ccccc1 | x | 5 | 23* | -3 | -11 | -8 | 0.025* | 0.046* | 0.037 | 0.028* | 0.048* | 0.014*
CCOC(=O)Cc1csc(NC(=S)NC(=O)c2ccc(F)cc2)n1 | 2 | 7 | 11* | -7 | -16 | 12 | 0.0072 | 0.039* | 0.041* | 0.03* | 0.046* | 0.02*
S=C(NCCc1ccccc1)Nc1cccc2cnccc12 | x | 2 | 0.62 | -5 | -15 | 13 | x | x | x | x | x | x
S=c1[nH]nc(-c2ccc3ccccc3n2)n1Cc1ccccc1 | 11 | 10 | 9.2* | -1 | 1 | 1 | 0.015* | 0.027* | 0.036 | 0.029* | 0.031* | 0.016*
CCOc1ccccc1C1CC(c2ccc(F)cc2)Nc2nc(N)nn21 (stereo unspecified) | 4 | 2 | -3.4* | -18 | -15 | 0 | 0.0061 | 0.0051 | 0.027 | 0.0078 | 0.017 | 0.011
CN1CCN(NC(=O)CN2C(=O)S/C(=C\c3c(Cl)cccc3Cl)C2=O)CC1 | x | 7 | 1.1 | -2 | -21 | -5 | x | x | x | x | x | x
